The source of these data is ChEMBL document CHEMBL1122273, “5-sulfamoylorthanilic acids, a sulfonamide series with salidiuretic activity” (J Med Chem, 1983).

Experiment [1] has as its system Canis familiaris. Nature of the experiment: Saluretic activity in the dog measured as concentration of Na+ in urinary excretion (2 animals/dose) at (dose 1.56 mg/Kg, po). Format: functional, Canis lupus familiaris, Urine. Summed up:
(§1)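 Male beagles trained to rest on a table and to accept stomach tube and catheter. Food withdrawn 24 h before, tap water ad libitum. Bladder emptied by catheter, then 20 mL/kg tap water by stomach tube. Catheterized hourly up to 8 h with 4 mL/kg water orally each time; first 2 h urine served as control. Oral dosing after second catheterization. Pooled 1–6 h urine; Na⁺/K⁺ by flame photometry, Cl⁻ argentometrically.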

Experiment [2] concerns Canis familiaris. As to the kind of experiment: Diuretic activity in the dog (2 animals/dose) at (dose 1.56 mg/Kg), when administered perorally. Format: functional, Canis lupus familiaris, Urine. Summed up: (§2)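 Trained male beagles, fasted 24 h with tap water ad libitum. Bladder emptied by catheter, then 20 mL/kg tap water by stomach tube, with 4 mL/kg water at each hourly catheterization up to 8 h. The first 2 h of urine served as control. Oral dosing came after the second catheterization, and 1–6 h urine was pooled. Na⁺ and K⁺ were measured by flame photometry, Cl⁻ argentometrically, in mequiv/kg.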

Experiment [3] relates to Canis familiaris. As to the kind of experiment: Saluretic activity in the dog measured as concentration of K+ in urinary excretion (2 animals/dose) at (dose 1.56 mg/Kg, po). Format: functional, Canis lupus familiaris, Urine. Summed up: as §1
The test system of experiment [4] is Canis familiaris. As to the kind of experiment: Saluretic activity in the dog measured as concentration of Cl - in urinary excretion (2 animals/dose) at (dose 1.56 mg/Kg, po). Format: functional, Canis lupus familiaris, Urine. A digest of the protocol:
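Male beagles trained to the procedures, food withdrawn 24 h before, tap water ad libitum. Bladder emptied by catheter, then 20 mL/kg tap water by stomach tube, plus 4 mL/kg orally at each hourly catheterization up to 8 h. The first 2 h of urine served as control. Compound given orally after the second catheterization. Urine from 1–6 h post-dose pooled; Na⁺ and K⁺ by flame photometry, Cl⁻ argentometrically, in mequiv/kg.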

The species named for experiment [5] is Rattus norvegicus. As to the kind of experiment: Diuretic activity in the rats, determined by a modified Lipschitz test. Format: functional, Urine. A digest of the protocol:
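Modified Lipschitz test: rats deprived of water 24 h, grouped in threes of similar weight in diuresis funnels. Oral dose of 50 mg/kg, suspended in 2% starch solution, by stomach tube.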

For experiment [6], the species on record is Rattus norvegicus. Nature of the experiment: Saluretic activity in the rat measured as concentration of chloride in urine. Format: functional. Summed up: (§3)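 Rats deprived of food 24 h, water ad libitum, dosed 50 mg/kg by stomach tube as suspension in 2% starch, no extra water load. Groups of three in diuresis funnels; urine over first 5 h collected. Na⁺ and K⁺ by flame photometry, Cl⁻ argentometrically; expressed as mequiv/kg.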

The species named for experiment [7] is Rattus norvegicus. As to the kind of experiment: Saluretic activity in the rat measured as concentration of K+ in urine. Format: functional. Summed up:
as §3

Experiment [8] is described as follows: It is the ratio, measured as saluretic activity in the dog as concentration of Na+ in urinary excretion (dose 1.56 mg/Kg, po) to that of K. Format: functional, Urine. A digest of the protocol:
as §2

The nature of experiment [9]: It is the ratio, measured as saluretic activity in the dog as concentration of Cl- in urinary excretion (dose 1.56 mg/Kg, po) to that of (Na+)+(K+). Format: functional, Urine. Summed up:
as §2

The species entered for experiment [10] is Rattus norvegicus. Nature of the experiment: Saluretic activity in the rat measured as concentration of Na+ in urine. Format: functional. Summed up:
as §3

Regarding `CCCCSc1cc(NCc2ccco2)c(S(=O)(=O)[O-])cc1S(N)(=O)=O.[K+]`, the Saluretic activity in experiment [1] worked out at 1.06 m equiv 6hr-1 kg-1; in experiment [6], 3.6 m equiv 5hr-1 kg-1; in experiment [7], 2.2 m equiv 5hr-1 kg-1; in [10], 3.6 m equiv 5hr-1 kg-1. The Diuretic activity in experiment [2] was determined as 32.8 ml kg-1 6hr-1; in experiment [5] it was 2.5 mL/kg. Besides, the results for the Saldiuretic activity in [3] and in experiment [4] were 0.35 m equiv 6hr-1 kg-1 and 1.43 m equiv 6hr-1 kg-1, respectively. Moreover, the Ratio worked out at 3 in experiment [8] and 1 in [9].

Take `NS(=O)(=O)c1cc(S(=O)(=O)[O-])c(NCc2ccco2)cc1SC1CCCCC1.[K+]`: the Saluretic activity worked out at 0.27 m equiv 6hr-1 kg-1 in experiment [1], 1.9 m equiv 5hr-1 kg-1 in experiment [6], 0.5 m equiv 5hr-1 kg-1 in experiment [7] and 1.4 m equiv 5hr-1 kg-1 in experiment [10]. The Diuretic activity in experiment [2] was determined as 32.6 ml kg-1 6hr-1; in experiment [5], 0.8 mL/kg. Moreover, the Saldiuretic activity in experiment [3] is 0.07 m equiv 6hr-1 kg-1; in experiment [4] it was 0.32 m equiv 6hr-1 kg-1. Besides, the Ratio was determined as 3.9 in [8] and 0.95 in experiment [9].

On to `Cc1ccc(Oc2cc(NCc3ccco3)c(S(=O)(=O)[O-])cc2S(N)(=O)=O)cc1C.[K+]`, for which the Diuretic activity in experiment [5] turned out to be 1.3 mL/kg. Also, the Saluretic activity in experiment [6] stood at 3.7 m equiv 5hr-1 kg-1; in experiment [7], 1.4 m equiv 5hr-1 kg-1; in [10], 2.2 m equiv 5hr-1 kg-1.

`CN(c1ccccc1)c1cc(NCc2ccco2)c(S(=O)(=O)O)cc1S(N)(=O)=O.NC(N)=NC(=O)c1nc(Cl)c(N)nc1N` yielded a Diuretic activity in experiment [5] of 3.3 mL/kg. The Saluretic activity in experiment [6] was 2.3 m equiv 5hr-1 kg-1; in experiment [7] it was 0.4 m equiv 5hr-1 kg-1; in experiment [10], 3.5 m equiv 5hr-1 kg-1.

The molecule `CN(c1ccc(Cl)cc1)c1cc(NCc2ccco2)c(S(=O)(=O)[O-])cc1S(N)(=O)=O.[Na+]` came in with a Diuretic activity in experiment [5] of 1.2 mL/kg. Also, the Saluretic activity is on record as 0.7 m equiv 5hr-1 kg-1 in experiment [6], 1.1 m equiv 5hr-1 kg-1 in experiment [7] and 0.7 m equiv 5hr-1 kg-1 in experiment [10].

Regarding `CN(C)S(=O)(=O)c1cc(S(=O)(=O)[O-])c(NCc2ccco2)cc1Oc1ccccc1.[K+]`, the Diuretic activity in experiment [5] was determined as 1.2 mL/kg. The Saluretic activity in experiment [6] is reported as 0.7 m equiv 5hr-1 kg-1; in experiment [7], 1.1 m equiv 5hr-1 kg-1; in experiment [10] it was 0.3 m equiv 5hr-1 kg-1.

For the molecule `CN(c1ccccc1)c1cc(NCc2ccco2)c(S(=O)(=O)[O-])cc1S(N)(=O)=O.[K+]`, the Diuretic activity in experiment [5] worked out at 3.1 mL/kg. The Saluretic activity in [6] stood at 7.4 m equiv 5hr-1 kg-1; in [7], 1.7 m equiv 5hr-1 kg-1; in experiment [10], 6.3 m equiv 5hr-1 kg-1.

The molecule `CN(c1cc(NCc2ccco2)c(S(=O)(=O)[O-])cc1S(N)(=O)=O)C1CCCCC1.[K+]` displayed a Diuretic activity in [5] of 0.8 mL/kg. The Saluretic activity came out at 0.6 m equiv 5hr-1 kg-1 in experiment [6], 1 m equiv 5hr-1 kg-1 in [7] and 0.4 m equiv 5hr-1 kg-1 in experiment [10].

Consider `Cc1cccc(Nc2cc(NCc3ccco3)c(S(=O)(=O)[O-])cc2S(N)(=O)=O)c1.[Na+]`, for which the Diuretic activity in [5] worked out at 0.8 mL/kg. Further, the Saluretic activity in [6] is reported as 0.9 m equiv 5hr-1 kg-1; in experiment [7], 1.5 m equiv 5hr-1 kg-1; in [10] it was 0.6 m equiv 5hr-1 kg-1.

In [5], `CN(c1ccccc1)c1cc(NCc2ccco2)c(S(=O)(=O)O)cc1S(N)(=O)=O.N` had a Diuretic activity of 4.8 mL/kg. Further, the Saluretic activity in [6] was 8.3 m equiv 5hr-1 kg-1; in experiment [7], 2.1 m equiv 5hr-1 kg-1; in experiment [10], 6.8 m equiv 5hr-1 kg-1.

`COc1ccccc1CNc1cc(Cl)c(S(N)(=O)=O)cc1S(=O)(=O)[O-].[Na+]` gave a Diuretic activity in experiment [5] of 0.2 mL/kg. Moreover, the Saluretic activity in [6] was determined as 0.1 m equiv 5hr-1 kg-1; in experiment [7], 0.3 m equiv 5hr-1 kg-1; in experiment [10], 0.1 m equiv 5hr-1 kg-1.

Molecule `Cc1ccccc1Nc1cc(NCc2ccco2)c(S(=O)(=O)[O-])cc1S(N)(=O)=O.[Na+]` gave a Diuretic activity in [5] of 0.6 mL/kg. For the same molecule, the Saluretic activity came to 0.6 m equiv 5hr-1 kg-1 in experiment [6], 1 m equiv 5hr-1 kg-1 in experiment [7] and 0.7 m equiv 5hr-1 kg-1 in [10].

In turn, `CNS(=O)(=O)c1cc(S(=O)(=O)[O-])c(NCc2ccco2)cc1N(C)c1ccccc1.[K+]` gave a Diuretic activity in [5] of 1.3 mL/kg. The Saluretic activity in experiment [6] was 1.8 m equiv 5hr-1 kg-1; in experiment [7], 1.4 m equiv 5hr-1 kg-1; in [10], 1.2 m equiv 5hr-1 kg-1.

In experiment [5], `NS(=O)(=O)c1cc(S(=O)(=O)[O-])c(NCc2ccco2)cc1Oc1cccc(Cl)c1.[K+]` returned a Diuretic activity of 2 mL/kg. In addition, the Saluretic activity in [6] was determined as 5.1 m equiv 5hr-1 kg-1; in [7] it was 2 m equiv 5hr-1 kg-1; in [10], 3.8 m equiv 5hr-1 kg-1.

Take `NC(CO)(CO)CO.NS(=O)(=O)c1cc(S(=O)(=O)O)c(NCc2ccco2)cc1Oc1ccccc1`: in [5], the Diuretic activity came to 4.1 mL/kg. Besides, the Saluretic activity in [6] is recorded as 7.8 m equiv 5hr-1 kg-1; in experiment [7], 2.2 m equiv 5hr-1 kg-1; in [10], 5.8 m equiv 5hr-1 kg-1.

In [5], `NS(=O)(=O)c1cc(S(=O)(=O)[O-])c(NCc2ccco2)cc1S(=O)(=O)CC1CCCCC1.[Na+]` showed a Diuretic activity of 4.6 mL/kg. Also, the Saluretic activity turned out to be 10.7 m equiv 5hr-1 kg-1 in experiment [6], 2.7 m equiv 5hr-1 kg-1 in [7] and 8.8 m equiv 5hr-1 kg-1 in experiment [10].

The molecule `Nc1cc(Oc2ccccc2)c(S(N)(=O)=O)cc1S(=O)(=O)[O-].[K+]` showed a Diuretic activity in experiment [5] of 1 mL/kg. The Saluretic activity in experiment [6] is 0.7 m equiv 5hr-1 kg-1; in experiment [7], 1.3 m equiv 5hr-1 kg-1; in experiment [10], 0.5 m equiv 5hr-1 kg-1.

With `NS(=O)(=O)c1cc(S(=O)(=O)[O-])c(NCc2ccco2)cc1NCc1ccccc1.[K+]`, in experiment [5], the Diuretic activity turned out to be 1 mL/kg. Also, the Saluretic activity in experiment [6] is reported as 1.2 m equiv 5hr-1 kg-1; in experiment [7], 0.6 m equiv 5hr-1 kg-1; in experiment [10] it was 0.8 m equiv 5hr-1 kg-1.

Regarding `CN(c1ccccc1)c1cc(NCCc2ccco2)c(S(=O)(=O)[O-])cc1S(N)(=O)=O.[K+]`, the Saluretic activity is 4.7 m equiv 6hr-1 kg-1 in experiment [1]; 1.08 m equiv 6hr-1 kg-1 in [3]; 3.2 m equiv 5hr-1 kg-1 in [6]; 2 m equiv 5hr-1 kg-1 in experiment [7]; 2.2 m equiv 5hr-1 kg-1 in experiment [10]. In addition, the Diuretic activity in experiment [2] turned out to be 59.9 ml kg-1 6hr-1; in experiment [5], 1.2 mL/kg. In experiment [4], the Saldiuretic activity stood at 5.81 m equiv 6hr-1 kg-1. For the same molecule, the Ratio in experiment [8] is reported as 4.3; in experiment [9], 1.
